Assay results of several laboratories.
Compare with care: the assays were run in different laboratories. Converted amounts (≈) assume the structure as drawn.

O=C(c1ccc(F)cc1)c1c[nH]c2ncc(-c3ccc(N4CCNCC4)cc3)cc12
viability (A549; cell growth or viability, MTT; 10 µM, 48 h): 89.1%

N#Cc1cc2c(-c3ccccc3)n[nH]c2c(Nc2ccccc2)n1
IC50 (PC-3; cell growth or viability, MTS; 48 h): 2100 nM

N=C(N)c1ccc(OCCCCCOc2ccc(C(=N)N)cc2)cc1
IC90 (Leishmania donovani; parasite growth; amastigote): 9 µg/mL (≈ 26.4 µM)

CC(C)(C)OC(=O)N1CCN(c2ccc(-c3cnc4c(c3)c(C(=O)c3ccc(F)cc3)cn4CC3CC3)cn2)CC1
viability (A549; cell growth or viability, MTT; 10 µM, 48 h): 79.8%

C[C@@H]1[C@H](O)[C@@H](C)/C=C/C=C/C=C/C=C/C=C/C=C/C=C/[C@H](O[C@@H]2O[C@H](C)[C@@H](O)[C@H](N)[C@@H]2O)C[C@@H]2O[C@](O)(C[C@@H](O)C[C@@H](O)[C@H](O)CC[C@@H](O)C[C@@H](O)CC(=O)O[C@H]1C)C[C@H](O)[C@H]2C(=O)O
IC50 (Leishmania donovani; parasite growth; THP-1; intracellular, amastigote): 0.1 µg/mL

CCOC(=O)c1c(CSc2ccccc2)n(C)c2cc(Br)c(O)c(CN(C)C)c12.Cl.O
MIC50 (Punta Toro virus; cytopathic effect): > 100 µg/mL

O=C(NCCCNc1c2c(nc3ccccc13)CCCC2)c1ccccc1O
IC50 (ABTS scavenging; 1 h): 27700 nM

CCOC(=O)C1=C[C@@H](OC(CC)CC)[C@H](NC(C)=O)[C@@H](N)C1
IC50 (unidentified influenza virus; viral replication; A549, H1N1 PR8; 24 h): 180 nM

Nc1ncnc2c([C@@H]3N[C@H](CO)[C@@H](O)[C@H]3O)c[nH]c12
inhibition (unidentified influenza virus; viral replication, inhibitor; MDCK; 29.6 µM): 100%

O=C(N/N=C1\C(=O)N(Cc2ccccc2)c2ccc(F)cc21)c1cc2ccccc2[nH]1
inhibition (A549; cell growth or viability; 30 µM): 99.1%

C[C@]12C=CC(=O)C[C@@H]1CC[C@@H]1[C@@H]2C(=O)C[C@@]2(C)[C@H]1CC[C@]2(C)O
IC50 (NIH3T3; cell growth or viability, MTT; 24 h): > 30000 nM

COc1ccc2c(c1)/C(=N/NC(=O)c1cc3ccccc3[nH]1)C(=O)N2Cc1ccccc1
inhibition (A549; cell growth or viability; 30 µM): 97.4%

Cc1nc2c(N)nc(=O)[nH]c2n1C(Cc1ccccc1)C(=O)O (stereo not shown)
IC50 (unidentified influenza virus; viral replication; A549, H1N1 PR8; 24 h): 520 nM

CC(C)=CCC/C(C)=C/COc1cc(O)cc(O)c1C(=O)c1ccccc1
IC50 (ABTS scavenging, absorbance; 5 min): 380000 nM

COC(=O)C(Cc1ccccc1)n1c(C)nc2c(N)nc(N)nc21 (stereo not shown)
IC50 (unidentified influenza virus; viral replication; A549, H1N1 PR8; 24 h): 39 nM

CC(C)(C)OC(=O)N1CCN(c2ccc(-c3cnc4[nH]cc(C(=O)c5ccc(F)cc5)c4c3)cc2)CC1
viability (A549; cell growth or viability, MTT; 10 µM, 48 h): 91.5%
